From ChEMBL document CHEMBL1154705, “Modulation of carcinogen metabolizing enzymes by new fused heterocycles pendant to 5,6,7,8-tetrahydronaphthalene derivatives” (Eur J Med Chem, 2010)
Active and inactive are the calls of the source. The rule behind the calls is not given here.

Legend:
Hepa-1c1c7 [1] = test: Inhibition of CYP1A in mouse Hepa-1c1c7 cells at 1 ug/ml assessed as dealkylation rate of 3-cyano-7-ethoxycoumarin; format: cell-based
[2] = Antioxidant activity assessed as hydroxyl radical scavenging activity by ORAC assay; format: functional
[3] = Cytotoxicity against mouse Hepa-1c1c7 cells after 48 hrs by MTT assay; format: functional, cell-based
How it was run: (§1)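 MTT reduction assay: cells seeded at 5 x10⁴ cells/well and incubated 48 h at 37 °C with various concentrations of compounds. Formazan solubilized in acidic isopropanol.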

Hepa-1c1c7 [4] = test: Induction of GST activity in mouse Hepa-1c1c7 cells at 10 ug/ml after 48 hrs by bicinchoninic acid assay; format: cell-based
How it was run: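 Hepa1c1c7 cells in DMEM with 10% FBS, 37 °C, 5% CO₂, treated 48 h with compounds (DMSO diluted 1000-fold). Total GST activity read kinetically at 340 nm. Activity normalized to protein by BCA and given relative to DMSO control (100%). Four repeats, mean ± S.D.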

Lymphocyte [5] = test: Inhibition of methyl methanesulphonate-induced DNA damage in human lymphocyte assessed as inhibition of tail moment at 10 ug/ml after 1 hr before MMS challenge measured after 3 hrs by comet assay; format: functional, cell-based
[6] = Cytotoxicity against human lymphocytes after 48 hrs by MTT assay; format: functional, cell-based; conditions: lymphocyte; how it was run: as §1
Lymphocyte [7] = test: Inhibition of methyl methanesulphonate-induced DNA damage in human lymphocyte assessed as tail length at 10 ug/ml after 1 hr before MMS challenge measured after 3 hrs by comet assay; format: functional
Hepa-1c1c7 [8] = test: Antioxidant activity in mouse Hepa-1c1c7 cells assessed as increase in total thiol content at […] after 48 hrs; format: functional, cell-based
How it was run: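 Hepa1c1c7 cells (1 x10⁶) exposed to compounds for 48 h (DMSO vehicle diluted 1000-fold; DMSO-treated cells as comparator). Total cellular thiols measured by glutathione disulfide reductase/DTNB enzymatic cycling. Four repeats, mean ± S.D.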

[9] = target: T1, Epoxide hydrolase 1 (Mus musculus) (UniProt Q9D379); test: Induction of mEH enzyme in mouse Hepa-1c1c7 assessed as formation of 7(29,39-dihydroxy)propoxycoumarin at 10 µg/ml after 48 hrs
T1 sequence (whole entry): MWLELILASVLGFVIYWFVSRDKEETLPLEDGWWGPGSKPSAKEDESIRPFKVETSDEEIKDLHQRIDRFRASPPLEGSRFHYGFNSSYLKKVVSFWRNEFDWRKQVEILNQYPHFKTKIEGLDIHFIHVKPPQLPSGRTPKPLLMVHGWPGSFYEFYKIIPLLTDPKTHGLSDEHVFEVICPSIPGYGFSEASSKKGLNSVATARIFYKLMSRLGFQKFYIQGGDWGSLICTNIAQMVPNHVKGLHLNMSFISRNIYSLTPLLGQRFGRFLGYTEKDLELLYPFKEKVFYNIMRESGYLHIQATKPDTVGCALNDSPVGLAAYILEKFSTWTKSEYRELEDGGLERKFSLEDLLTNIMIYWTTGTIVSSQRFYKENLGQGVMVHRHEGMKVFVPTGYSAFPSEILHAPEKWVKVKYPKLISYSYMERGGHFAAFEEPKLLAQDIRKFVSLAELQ

[10] = Antioxidant activity assessed as peroxyl radical scavenging activity by ORAC assay; format: functional

Row | SMILES | inhibition (Hepa-1c1c7 [1]) | Activity [2] | IC50 [3] | Activity (Hepa-1c1c7 [4]) | Activity (Lymphocyte [5]) | IC50 [6] | Activity (Lymphocyte [7]) | Activity (Hepa-1c1c7 [8]) | Activity [9] | Activity [10]
1 | COC(=O)c1c(C(=O)OC)c2cccc(C)n2c1C(=O)c1ccc2c(c1)CCCC2 | < 10% | Active | > 50 µg/mL | Active | Active | > 50 µg/mL | 18.3 micrometer | – | – | –
2 | COC(=O)c1c(C(=O)OC)c2cc(C)ccn2c1C(=O)c1ccc2c(c1)CCCC2 | < 10% | Active | > 50 µg/mL | – | Active | > 50 µg/mL | 22.8 micrometer | Active | – | –
3 | COC(=O)c1c(C(=O)OC)c2ccccn2c1C(=O)c1ccc2c(c1)CCCC2 | < 10% | – | > 50 µg/mL | – | – | > 50 µg/mL | 36.66 micrometer | – | – | –
4 | O=C(C[n+]1ccccc1)c1ccc2c(c1)CCCC2.[Br-] | < 10% | Active | > 50 µg/mL | Active | Active | > 50 µg/mL | 34.31 micrometer | Active | Active | Active
5 | c1ccc2c(c1)nc1[nH]c(-c3ccc4c(c3)CCCC4)cn12 | 26.4% | – | > 50 µg/mL | Active | Active | > 50 µg/mL | 17.2 micrometer | Active | – | –
6 | Cc1cc[n+](CC(=O)c2ccc3c(c2)CCCC3)cc1.[Br-] | < 10% | – | > 50 µg/mL | – | – | > 50 µg/mL | 59.41 micrometer | – | Active | –
7 | Cc1cccc[n+]1CC(=O)c1ccc2c(c1)CCCC2.[Br-] | < 10% | – | > 50 µg/mL | – | Active | > 50 µg/mL | 17.7 micrometer | – | Active | Active
